In the RNAGym collection of RNA variant scans (doi:10.1126/science.aae0568):
Variants at the floor of the assay were thinned out.

B1: tRNA (parent)
chain: GUUCCGUUGGCGUAAUGGUAACGCGUCUCCCUCCUAAGGAGAAGACUGCGGGUUCGAGUCCCGUACGGAACG

Variants of: B1
Experiment: yeast fitness relative to wild type (ratio to wild type); higher = fitter; tRNA-Arg(CCU), competitive growth, 37 C, YPD
Method in brief: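 For this measurement, the tRNA-Arg(CCU) gene was varied by chemical synthesis at a 3% per-site mutation rate across 69 sites, and each variant was placed at the native genomic locus in Saccharomyces cerevisiae. The pooled strains went through a 24-hour competition in YPD at 37°C in six parallel replicates, with amplicons from start and end populations read by 100-nucleotide paired-end sequencing. Darwinian fitness relative to wild type followed from the change in each genotype's frequency. Genotypes needed ≥ 100 starting reads, and estimates < 0.5 were set to 0.5.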
Variant GUUCCGUUGGUGUAAUGGUAACGCGUCUUCCUCCUAAGGAGAAGACUGCAGGUUCGAGUCCCGUAAGGAACG has a yeast fitness of at most 0.5. Variant GUUCCGUUGGUGUAAUGGUAACGCGUCUCCGUCGUAAGGAGAUGACUGCGGGUUCGAGUCCCGUACGGCACG has a yeast fitness of at most 0.5. GUUCCGUUGGUGUAAUGGUAACGCGUCUCCUUCCUAAGGAUAAGACUGUGGGUUCGAGUCCCGUACGGAACG showed a yeast fitness of 0.522. With GUUCCGUUGGUGUAAUGGUAACGCGUCUCUCUCCUAAGGAGAAGAAUGCGGGUUCGAGUCCCGUACGGAACG the yeast fitness was 0.821. Variant GUUCCGUUGGUGUAAUGGUAACGCGUCUCCCUCAUAAGGAGAAGACUGCGGGUUCGGGUCCCGUACGGAACG has a yeast fitness of 0.548. Variant GUUCCGUUGGUGUAAUGGUAACGCGUCUCCCUCAUAAGGACGAGACUGCGGGUUCGAGUCCCGUACGGAACG has a yeast fitness of at most 0.5. For GUUCCGUUGGUGUAAUGGUAACGCGUCUCCCUUCUAAGGAGAAGACUGCGGGUUCGAGUCCCGUACGGUACG, the yeast fitness was 0.605. In the case of GUUCCGUUGGUGUAAUGGUAACGCGUCUUCCUCCUAAGGAGAAGACUACGGGUUCGAGUCCCGUACGGAACG, the yeast fitness is reported as 0.621. Variant GUUCCGUUGGUGUAAUGGUAACGCGUCUCACUCCUAAGGAGAAGACUGCGGGUUCGAGUCCCGUCCGGAACG has a yeast fitness of 0.685. Variant GUUCCGUUGGUGUAAUGGUAACGCGUCUCCUUCCUAAGGAAAAGACUGCGGGUUCGAGUCCCGUACGGAACG has a yeast fitness of 0.714. For GUUCCGUUGGUGUAAUGGUAACGCGUCUUCCUCCUAAGGAGAAGACUGCGGGUUCGAGUGCCGUACGGAGCG, the yeast fitness was at most 0.5. Work on GUUCCGUUGGUGUAAUGGUAACGCGUCUCUCUCCUAAGGACAAGACUGCGGGUUCGAGUCCCGUACGGAACG yielded a yeast fitness of at most 0.5. GUUCCGUUGGUGUAAUGGUAACGCGUCUCUCUCCUAAGGAGAGGACUGCGGGUUCGAGUCCCGUACGGAACG showed a yeast fitness of at most 0.5. In the case of GUUCCGUUGGUGUAAUGGUAACGCGUCUGCUUCGUAAGGAGAAGACUGCGGGUUCGAGUCCCGUACGGACCG, the yeast fitness is reported as 0.534. GUUCCGUUGGUGUAAUGGUAACGCGUCUCGCUCCUAAGGAGAAGACUGCGGGUUCGAAUCCCGUACGGAACG gave a yeast fitness of at most 0.5. Variant GUUCCGUUGGUGUAAUGGUAACGCGUCUCCUUCCUAAGGAGAAGACUGCGGGUUCGAGUACCGUACGGAACG has a yeast fitness of at most 0.5. For GUUCCGUUGGUGUAAUGGUAACGCGUCUCCUUCCUAAGGAGAAGACUGCGGGUUCGAGACCCGUACGGAACG, the yeast fitness was at most 0.5. Variant GUUCCGUUGGUGUAAUGGUAACGCGUCUGCUUCCUAAGGAGAAGACUGCGGGUUCGUGUCCCGUACGGAACG has a yeast fitness of at most 0.5. GUUCCGUUGGUGUAAUGGUAACGCGUCUCCUUCCUAAGGAGGAGACUGCGGGUUCGAGUCCUGUACGGCACG showed a yeast fitness of at most 0.5. GUUCCGUUGGUGUAAUGGUAACGCGUCUCCUUCCUAAGGAGAAGACUGCGGGUUCGAGUCCCGUAUGGAACG gave a yeast fitness of 0.742. Work on GUUCCGUUGGUGUAAUGGUAACGCGUCUCCCUAGUAAGGAGAAGACUGCGGGUUCGAGUCCCGUACGGAACG yielded a yeast fitness of 0.526. GUUCCGUUGGUGUAAUGGUAACGCGUCUCCGUCCUAAGGAGAAGAAUGCGGGUCCGAGUCGCGUACGGAACG gave a yeast fitness of at most 0.5. For GUUCCGUUGGUGUAAUGGUAACGCGUCUCCAUCCUAAGGAGGAGACUGCGGGUUCGAGUCCCGUACGGAACG, the yeast fitness was 0.525. GUUCCGUUGGUGUAAUGGUAACGCGUCUCUCUCCUAACGAGAAGACUGCGGGUUCGAGUCCCGUGCGGAACG showed a yeast fitness of 0.506. Variant GUUCCGUUGGUGUAAUGGUAACGCGUCUCCCUCGUAAGGCGAGGACUGCGCGUUCGAGUCCCGUACGGAACG has a yeast fitness of at most 0.5. For GUUCCGUUGGUGUAAUGGUAACGCGUCUCCGUCCUAAGGAGAAGACUGCGGGUUCGUGUCCCGUACUGAACG, the yeast fitness was at most 0.5. For GUUCCGUUGGUGUAAUGGUAACGCGUCUCACUCCUAAGGAGAAGACAGCGGGUUCGAGUCCAGUACGGAACG, the yeast fitness was 0.591. In the case of GUUCCGUUGGUGUAAUGGUAACGCGUCUCUCUCGUAAGGAGAAGACUGCGGGUUCGAGUCCCGUACGGAACG, the yeast fitness is reported as 0.576. For GUUCCGUUGGUGUAAUGGUAACGCGUCUGCCUCCUACGGAGUAGACUGCGGGUUCGGGUCCCGUACGGAACG, the yeast fitness was at most 0.5. With GUUCCGUUGGUGUAAUGGUAACGCGUCUCCCUGCUAAGGAGAAGAAUGCGGGUUCGAGUCACGUACGGAACG the yeast fitness was at most 0.5. Work on GUUCCGUUGGUGUAAUGGUAACGCGUCUCCGUCCUAAGGAGAAGAGUGCGGGUUCGAGUCCCGUAUGGAACG yielded a yeast fitness of 0.564. In the case of GUUCCGUUGGUGUAAUGGUAACGCGUCUCCCUUCUAAGGAGAAGACUGCGGGUUCGAGUCCCGUACGCAACG, the yeast fitness is reported as 0.527. GUUCCGUUGGUGUAAUGGUAACGCGUCUCCCUGCUAAGGAGAAGACUGCGGGUUCGAGUACCGUACGGAACG gave a yeast fitness of at most 0.5. Variant GUUCCGUUGGUGUAAUGGUAACGCGUCUCUCUCCUAAGGAGAAGACUGCGGGUUCGAGUCCCGUACGGAACG has a yeast fitness of 0.748. GUUCCGUUGGUGUAAUGGUAACGCGUCUCCCUGCUAAGGAGAAGACUGCGGGUUCGAGUCUCGUACGGAACG showed a yeast fitness of at most 0.5. For GUUCCGUUGGUGUAAUGGUAACGCGUCUCCCUCGUAAGGAGAAGCCUGCGAGUUCGAGUCCCGUUCGGAACG, the yeast fitness was at most 0.5. For GUUCCGUUGGUGUAAUGGUAACGCGUCUCGCUCCUAAGGGGAAGACUGCCCGUUCGAGUCCCGUACGGAACG, the yeast fitness was at most 0.5.
